Source: PubChem BioAssay
In the library only some 3.5% were active in any assay of this set; here they are far more common.
Env fusion inh: HIV envelope-mediated fusion inhibition. HeLa-JRFL Env/CEM21 cell fusion, luciferase. inhibition, % at 12.3 µM. actives 1.1% (n = 360,000). AID 651610;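 active = mean replicate inhibition score of at least 50 and every replicate individually at or above 50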;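 also: 0% = plate neutral controls and 100% = maraviroc near 300 nM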
PGC1a acetyl inh: PGC1a acetylation modulation, inhibitor mode | AID 651687 | actives 0.17% (n = 350,000) | U2OS PGC1a acetylation, AlphaScreen anti-acetyl-lysine; with virally co-expressed GCN5 acetyltransferase | inhibition, % at 15.6 µM;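 active = every replicate shows inhibition of at least 40%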;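 also: 0% = neutral control wells and 100% = positive control wells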
FN deposition inh: fibronectin deposition inhibition. inhibition, % at 12.6 µM. actives 0.086% (n = 350,000). AH1F fibroblasts, Alexa488-fibronectin deposition fluorescence, overnight;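 active = mean inhibition across replicates of 30% or more, regardless of how many single replicates reach that level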;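 also: positive control wells lacked labelled fibronectin entirely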
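Assay system: AH1F fibroblasts assembling fluorescent fibronectin matrix; Amount: 10000 AH1F cells per well; Buffer or medium: DMEM, 2% serum; Probe or stimulus: Alexa488-fibronectin, 24 nM final in well; Doses: single compound dose, delivered by pin transfer; Incubation: 1 h adhesion, overnight exposure; Measured by: fluorescence 485/525 nm; Read-out: fibronectin deposition inhibition.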
rRNA inh HTS: selective bacterial rRNA inhibition in E. coli. E. coli WT GFP vs humanized-ribosome RFP mutants, fluorescence, 24 h; hits give low values; DMSO median 0, no signal -100. GFP signal change (wild-type ribosome), % (concentration not given with the values). actives 1.6% (n = 350,000). AID 720706;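 active = significant combined selectivity score with lowered wild-type GFP, culture density cut under 30%, mutant RFP and density less affected; inactive = any of these conditions unmet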
PglD DTNB: blocks C. jejuni PglD acetyltransferase activity; inhibition, % at 12.5 µM; actives 0.098% (n = 360,000); purified PglD enzyme, DTNB colorimetric CoA detection; in the data active = inhibition above about 16%, passing the limit was not always enough
DENV2 CPE: DENV2-induced cell death inhibition. AID 651640. DENV2-infected cells, cytopathic effect rescue, plate reader. actives 1.7% (n = 350,000). CPE inhibition, % at 9.99 µM; in the data active = CPE inhibition above about 20%, passing the limit was not always enough; tested in BHK-21 cells;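 also: 0% = median of neutral control wells and 100% = median of positive control wells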
* = called active by the depositor; ? = inconclusive; / = not tested or not shown; ! = a repeat was not active; [ ] = dose if it differs, or a comment.

SMILES	Env fusion inh	PGC1a acetyl inh	FN deposition inh	rRNA inh HTS	PglD DTNB	DENV2 CPE
O=C(c1cccc(F)c1)N1CCCCN2[C@H](CO)[C@H](c3ccc(-c4ccncc4)cc3)[C@@H]2C1	/	2.2	/	-2.0	6.8	21.8*
O=S(=O)(CS(=O)(=O)Oc1ccccc1)Oc1ccccc1	1.2	4.1	-3.6	9.9	/	23.5*
C[C@H](CO)N1C[C@H](C)[C@H](CN(C)C(=O)c2ccccc2)Oc2cc(C3=CCCC3)ccc2S1(=O)=O	23.4[16.7 µM]	-4.5	/	-6.4	-1.8	27.3*
CCN(C(=O)c1cnc(NC(C)C)cc1C(F)(F)F)c1ccc(Cl)cc1Cl	11.2	/	-3.5	-22.8*	2.0	?
C[C@H](O)C#Cc1cnc2c(c1)C(=O)N([C@@H](C)CO)C[C@@H](C)[C@H](CN(C)CC1CCOCC1)O2	2.9[16.7 µM]	14.5	1.5	4.2	1.3	3.5
Cc1nn(C)c(C(=O)Nc2ccn(Cc3c(F)c(F)cc(F)c3F)n2)c1[N+](=O)[O-]	-1.1	5.2	-9.2	/	-3.9	/
O=C(NCc1ccc(F)cc1)[C@H]1[C@H](CO)[C@H]2Cn3c(cccc3=O)[C@@H]1N2CC1CCCC1	/	/	/	-1.8	1.8	42.9*
N#Cc1ccc(-c2ccc([C@H]3[C@H](CO)N4CCCCN(C(=O)Nc5ccc(F)cc5)C[C@@H]34)cc2)cc1	/	-6.0	/	-21.1	0.8	48.7*
COC(=O)c1ccc(NC(=O)c2cccc(N3C(=O)C4C5C=CC(C6CC56)C4C3=O)c2)cc1 (stereo not drawn)	63.8*	/	2.2	-1.5	6.9	9.1
c1ccc(-c2[nH]ncc2CN2CCN(Cc3ccc4c(c3)OCO4)CC2)cc1	-3.0	3.4	-4.3	-46.8*	/	-4.0
CC(C)NC(=O)Nc1ccc2c(c1)CC(=O)N([C@H](C)CO)C[C@@H](C)[C@@H](CN(C)C(=O)NC1CCCCC1)O2	7.3[16.7 µM]	2.6	/	5.2	-16.5	3.4
C=CCOc1ccc(/C=C/C(=O)OCC(=O)NC2CCCCCCC2)cc1	59.9*	/	-0.4	10.6	-2.7	-3.8
CCCN1C[C@@H](C)[C@H](OC)CN(C)C(=O)c2cc(NC(=O)Nc3ccccc3F)ccc2OC[C@@H]1C	-26.8[16.7 µM]	4.0	-1.1	-0.6	-0.4	4.1
CCc1cc2ccc(OC)cc2nc1SCC(=O)NNC(=O)c1ccco1	11.5	-8.3	-8.0	-35.8	/	-2.7
C[C@@H]1CN([C@@H](C)CO)C(=O)c2cc(NC(=O)Nc3ccc(C(F)(F)F)cc3)ccc2O[C@@H]1CN(C)C	/	-10.6	6.9	-0.1	-0.7	22.5*
O=C(N[C@@H]1CC[C@H](CCNS(=O)(=O)Cc2ccccc2)O[C@H]1CO)c1ccc2c(c1)OCO2	-26.8[16.7 µM]	-19.8	1.5	-0.6	0.8	9.9
COc1cc(-c2cnc3c(NC(C)=O)cc(-c4ccccc4CN(C)C)cn23)cc(OC)c1OC	-13.5	-50.3	2.2	2.6	0.4	24.9*
Cc1cc(C)nc(/N=C(\N)Nc2ccc(CC(=O)OC(C)C)cc2)n1	67.6*	5.3	-1.3	-8.2	-5.6	-4.4
CCN1CCN(C(=O)C2CCN(Cc3nc(-c4cccc(Cl)c4)oc3C)CC2)CC1	-18.3	-2.5	13.6	6.2	-2.9	9.1
C[C@@H]1CN([C@H](C)CO)C(=O)c2cccc(NC(=O)C3CCCCC3)c2O[C@@H]1CN(C)S(=O)(=O)c1cn(C)cn1	-7.5[16.7 µM]	-4.6	/	-3.5	/	/
C[C@@H]1CN([C@H](C)CO)S(=O)(=O)c2ccc(C#CC3CC3)cc2O[C@@H]1CN(C)Cc1ccncc1	?	-23.2	-8.3	-5.2	1.9	-9.3
Cc1cc(C)cc(NC(=O)c2ccc3c(c2)CCN3S(C)(=O)=O)c1	10.3	-7.6	-4.2	-6.0	-3.9	-3.6
C[C@@H]1CN([C@@H](C)CO)C(=O)c2cc(NC(=O)Cc3ccccc3)ccc2O[C@@H](C)CCCCO[C@@H]1CN(C)C(=O)C1CCCCC1	-34.9[16.7 µM]	19.1	/	-1.3	-2.9	-4.2
CCOC(=O)C1=C(C)Nc2nc3ccccc3n2C1c1ccncc1 (stereo not drawn)	16.5	30.6	13.5*	/	1.5	/
Cc1ccc(S(=O)(=O)N(C)C[C@@H]2Oc3cc(C4=CCCC4)ccc3S(=O)(=O)N([C@@H](C)CO)C[C@H]2C)cc1	57.7*[16.7 µM]	-2.4	/	0.3	-0.5	4.6
SMILES	Env fusion inh	PGC1a acetyl inh	FN deposition inh	rRNA inh HTS	PglD DTNB	DENV2 CPE
COc1ccccc1NC(=O)Nc1nc(CC(=O)N2CCN(c3ccc(F)cc3)CC2)cs1	22.7	-6.0	6.7	-11.7	4.7	39.8*
O=C(NC(=S)NNC(=O)c1cnccn1)c1ccc(F)cc1	8.1	-4.1	-2.4	-30.4	/	-1.9
COc1ccc(CCN2CC(C(=O)NCCc3cn[nH]c3)CCC2=O)cc1 (stereo not drawn)	-2.2	/	1.2	7.2	3.9	87.6*
O=S(=O)(NCCc1ccccc1)c1cccc2cccnc12	9.7	6.3	5.7	-24.9*	/	2.2
C[C@H]1CN([C@@H](C)CO)C(=O)c2cc(NS(=O)(=O)c3cccs3)ccc2O[C@@H]1CN(C)C(=O)Nc1ccc(F)cc1	4.7[16.7 µM]	1.0	-0.2	2.0	1.7	7.1
CC1CCCN(c2ccc3nc4ccccc4c(=O)n3n2)C1 (stereo not drawn)	12.6	/	-4.7	-18.4*	/	-3.4
N#C[C@H]1[C@H](c2ccc(C#Cc3ccc(F)cc3)cc2)[C@H](CO)N1c1nc(-c2ccccc2)cs1	9.4[16.7 µM]	4.7	0.0	-4.2	-0.9	12.0
CCS(=O)(=O)Nc1ccc2c(c1)C(=O)N(C)C[C@@H](OC)[C@@H](C)CN(CC1CCCC1)[C@H](C)CO2	10.6[16.7 µM]	-3.1	-2.9	2.3	-0.9	/
CC(C)C#Cc1ccc([C@@H]2[C@H](CO)N3CCCCN(CC4CC4)C[C@@H]23)cc1	/	-7.7	/	1.8	0.8	21.7*
COc1ccc(S(=O)(=O)N(C)C[C@H]2Oc3c(NC(=O)Nc4cccc5ccccc45)cccc3C(=O)N([C@H](C)CO)C[C@H]2C)cc1	0.1[16.7 µM]	15.1	5.1	3.9	-0.2	3.4
COc1ccc2c3c([nH]c2c1)[C@@H](CO)N(C(=O)c1ccncc1)CC31CN(C(=O)CC2CC2)C1	/	-0.8	/	2.2	/	-5.6
CN(C)C(=O)C[C@@H]1CC[C@@H]2[C@H](COc3ccc(NC(=O)C4CCCCC4)cc3C(=O)N2C)O1	-15.7[16.7 µM]	0.0	17.6	3.5	3.1	27.9*
